PKD1 kinase inh: inhibitors of human PKD1 kinase, biochemical, fluorescence polarization; PKD1 kinase fluorescence polarization assay; inhibition, % (concentration not given with the values); actives 0.056% (n = 200,000)
Target sequence (Q15139 whole entry, looked up): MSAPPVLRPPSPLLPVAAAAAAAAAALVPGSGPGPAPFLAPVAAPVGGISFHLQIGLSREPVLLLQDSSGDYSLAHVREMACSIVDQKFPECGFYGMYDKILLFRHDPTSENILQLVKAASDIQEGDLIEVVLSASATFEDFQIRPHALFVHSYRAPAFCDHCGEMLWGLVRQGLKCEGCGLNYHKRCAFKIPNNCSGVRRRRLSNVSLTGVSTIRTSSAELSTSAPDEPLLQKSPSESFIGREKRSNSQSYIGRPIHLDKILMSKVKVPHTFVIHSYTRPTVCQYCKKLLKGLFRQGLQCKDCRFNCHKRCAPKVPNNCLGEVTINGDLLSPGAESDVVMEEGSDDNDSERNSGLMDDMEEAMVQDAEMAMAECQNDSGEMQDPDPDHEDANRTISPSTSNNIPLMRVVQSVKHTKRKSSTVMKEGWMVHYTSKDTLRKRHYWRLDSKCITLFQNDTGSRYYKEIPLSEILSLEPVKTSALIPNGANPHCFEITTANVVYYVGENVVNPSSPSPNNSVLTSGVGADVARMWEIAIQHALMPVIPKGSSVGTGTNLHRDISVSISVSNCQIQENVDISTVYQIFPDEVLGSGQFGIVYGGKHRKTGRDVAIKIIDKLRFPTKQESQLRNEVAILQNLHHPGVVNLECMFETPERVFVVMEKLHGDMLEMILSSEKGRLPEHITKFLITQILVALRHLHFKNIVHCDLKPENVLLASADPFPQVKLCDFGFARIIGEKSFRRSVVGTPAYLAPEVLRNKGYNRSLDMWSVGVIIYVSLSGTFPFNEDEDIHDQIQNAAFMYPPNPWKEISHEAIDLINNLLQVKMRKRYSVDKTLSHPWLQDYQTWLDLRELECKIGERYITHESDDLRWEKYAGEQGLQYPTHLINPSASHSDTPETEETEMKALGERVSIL
ABCG2 inh: ABCG2 efflux pump inhibitors, primary screen, multiplex with ABCB1, IgMXP3 cells, flow cytometry | Broad substrate specificity ATP-binding cassette transporter ABCG2 (Homo sapiens), Q9UNQ0 | JC-1 efflux | inhibition, % at 6.6 µM | actives 0.1% (n = 190,000);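 active = inhibition above 80%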;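 also: 0% = DMSO and 100% = nicardipine control wells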
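material = IgMXP3 (ABCG2) plus far-red-tagged CCRF-Adr (ABCB1) cells | amount = 3 million cells/mL, equal mix of both lines | also added = JC-1 transporter substrate | dosing = one concentration, 6.6 µM final | schedule = 10 min at 25 °C | measured by = flow cytometric JC-1 green MFI at 530 nm | read-out basis = percent efflux inhibition, scaled nicardipine 100% to DMSO 0%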
L major viab: Leishmania major promastigote growth inhibition, primary screen. inhibition, % at 10 µM. actives 9% (n = 200,000). Leishmania major promastigotes, resazurin fluorescence viability. AID 1063, 2008;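 also: promastigotes grown with compound for 44 hours at 28 °C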
GSH fluor: compound fluorescence on glutathione beads, profiling panel, artefact control, biophysical, 488/530 nm, flow cytometry; GSH beads flow cytometry, compound fluorescence 488/530 nm; stronger effect = higher value; actives 0.25% (n = 190,000); fluorescence (KMESF) at 10 µM; in the data active = fluorescence above about 89;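 also: glutathione beads carrying GST-tagged Bcl family fusion proteins plus one bare bead set; values are compound well signal with DMSO vehicle wells as background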
Avidin fluor: green autofluorescence of compounds with avidin beads – biophysical, 488/530 nm, flow cytometry, artefact control, profiling panel | compound fluorescence 488/530 nm; stronger effect = higher value | fluorescence (KMESF) at 10 µM | actives 0.38% (n = 220,000) | AID 1775, 2009; in the data active = fluorescence above about 47
ABCB1 inh: ABCB1 efflux pump inhibitors, primary screen, cell-based, multiplex, flow cytometry, ABCG2 counter-screen | ATP-dependent translocase ABCB1 (Homo sapiens), P08183 | inhibition, % at 6.6 µM | CCRF-Adr cells, JC-1 efflux | actives 0.067% (n = 190,000); in the data active = inhibition above about 40%;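 also: 0% = vehicle and 100% = reference inhibitor; higher value means more JC-1 retained so stronger ABCB1 efflux block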
Starred values were filed as active, the others as inactive; / = not tested or not shown. This excerpt belongs to a sample that is enriched for hits. Rule as the data show it, unless noted: active = inhibition above about 50%; inactive = the rest.

SMILES | PKD1 kinase inh | ABCG2 inh | L major viab | GSH fluor | Avidin fluor | ABCB1 inh
O=C(CC(C(=O)N1CCc2ccccc21)n1ccnc1)NCc1ccccc1 (centres undefined) | 4 | 0 | 100* | 28 | 4 | 0
O=c1c(Cl)c(NCc2ccccc2)cnn1C12CC3CC(CC(C3)C1)C2 | -5 | 37 | 93* | 3 | 15 | 3
Cc1ccc(-c2nc(CSc3nc4ccccc4c(=O)n3C)cs2)cc1 | -3 | 0 | 76* | 10 | 14 | 0
COc1ccc([N+](=O)[O-])cc1NC(=O)COC(=O)c1ccccc1C(=O)c1ccccc1 | -9 | 2 | 92* | 9 | 6 | 5
Clc1ccc(Cn2c(-c3cccnc3Cl)nc3ccccc32)cc1 | -2 | 8 | 46 | 19 | 7 | 1
Cc1cc(=O)c2c(C)ccc(C)c2[nH]1 | / | / | / | / | 9 | /
COC(=O)c1ccc(CSc2nc3ccc(C)cc3[nH]2)o1 | 0 | 1 | 87* | 66 | 8 | 1
Cc1cc(C(F)(F)F)nn1CC(=O)N1CCOCC1 | -5 | 2 | -2 | 15 | 6 | 0
CC(=O)C1C(c2ccc(F)cc2)c2c(noc2C)CC1(C)O (centres undefined) | / | / | / | / | 7 | /
Cn1nccc1C(=O)Nc1ccn(C23CC4CC(CC(C4)C2)C3)n1 | -1 | 4 | 53* | 13 | 15 | 0
CCN(CC)S(=O)(=O)c1ccc(N2CCCC2)c(C(=O)Nc2ccc(OC)c(Cl)c2)c1 | -5 | 23 | 91* | 9 | 14 | 1
Cc1ccc(N2C(=O)NC(C(F)(F)F)(C(F)(F)F)C3=C2CC(C)(C)CC3=O)cc1 | -5 | 7 | 51* | 3 | 14 | 0
COc1ccc2cc3cc(C(=O)NCc4cccs4)oc3nc2c1 | -3 | 7 | 19 | 16 | 25 | 1
CC[n+]1c(/C=C2/C=C(C)CC(C)C2)sc2ccccc21 (centres undefined) | -5 | 12 | 100* | 12 | 9 | -1
CCOC(=O)/C(C)=N/Nc1nc(-c2ccc(NC(C)=O)cc2)cs1 | / | / | / | / | 6 | /
COc1ccccc1NC(=O)Oc1ccc(NC(=O)c2ccco2)cc1 | -7 | 8 | 52* | 26 | 4 | 0
C[C@@H](C[C@@H](O)[C@H](O)C(C)(C)O)[C@@H]1CC[C@]2(C)C3=CC[C@H]4C(C)(C)C(=O)CC[C@]4(C)[C@H]3CC[C@@]12C | -6 | 14 | 92* | 20 | 11 | 2
CCOC(=O)N1CCN(CC(O)COc2ccc(OC)cc2C(C)(C)C)CC1 (centres undefined) | 4 | 0 | 59* | 10 | 9 | 1
O=C(C1Cc2ccccc2CN1C(=O)c1ccccc1)N1CCN(c2ccccc2)CC1 (centres undefined) | / | / | / | / | 10 | /
O=C(Cc1ncc(C(F)(F)F)cc1Cl)Nc1ccc(F)cc1 | -5 | 1 | -5 | 33 | 12 | 1
COc1ccc(CC(=O)Nc2ccc(C(=O)Nc3nccs3)cc2)cc1OC | 0 | 7 | 11 | 17 | 9 | 1
Fc1ccc(NC(=S)NCCN2CCOCC2)cc1 | -2 | -4 | -2 | 15 | 8 | 1
COc1cc2c(cc1C=O)OC(C)C2 (centres undefined) | -1 | 2 | -2 | 12 | 10 | -1
Cc1cc(O)c(C(C[N+](=O)[O-])c2ccc(Cl)cc2)c(=O)o1 (centres undefined) | -3 | 0 | 4 | 3 | 8 | 0
COC(=O)c1c(NC(=O)c2nc3ccccc3s2)sc2c1CC(C)(C)NC2(C)C | -6 | 5 | 87* | 19 | 7 | 3
COc1ccc(F)c(CN2CCC(CO)(Cc3cccc(C(F)(F)F)c3)CC2)c1 | 10 | 7 | 84* | 16 | 2 | 3
COc1cccc(C(=O)/C=C/c2ccc(SC)cc2)c1 | -7 | 3 | 46 | 20 | 15 | 0
COC(=O)c1oc2ccccc2c1NC(=O)CN1CCCC1 | -8 | 39 | -7 | 22 | 31 | 0
CCc1nnc(NC(=O)CN2CCC(O)(c3ccccc3OC)CC2)s1 | -4 | 0 | -4 | 8 | 9 | 0

Source: PubChem
